According to ChEMBL document CHEMBL3045225, “Vapor-phase toxicity of Derris scandens Benth.-derived constituents against four stored-product pests” (2011):
Values after ≈ are worked out from the molar mass of the structure shown. Active and inactive are the calls of the source. The rule behind the calls is not given here.

Tests used:
[1] = tested on: Callosobruchus chinensis; test: Insecticidal activity against 3 to 8 days old Callosobruchus chinensis assessed as mortality at 1 ug/mL measured after 24 hr by fumigation assay; type: functional
How it was run: (§1)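 Adults from Directorate of Maize Research lab cultures, 20 per sealed 100 mL PVC container. Acetone solutions (0.1-1.0 μg/mL) applied to filter paper, air-dried 5 min, fixed inside lid; acetone-only controls. Held at 28 ± 2 °C, 65 ± 5% RH. Death confirmed by paintbrush probing; counted every 24 h to 72 h. Five replicates per treatment; three runs on different dates.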

[2] = tested on: Tribolium castaneum; test: Insecticidal activity against 3 to 8 days old Tribolium castaneum (red flour beetle) assessed as mortality at 0.2 ug/mL measured within 24 hr by fumigation assay; type: functional, organism-based; how it was run: as §1
[3] = tested on: Tribolium castaneum; test: Insecticidal activity against 3 to 8 days old Tribolium castaneum (red flour beetle) assessed as mortality measured after 24 hr by fumigation assay; type: functional; how it was run: as §1
[4] = tested on: Tribolium castaneum; test: Insecticidal activity against 3 to 8 days old Tribolium castaneum (red flour beetle) assessed as mortality at 1 ug/mL measured after 72 hr by fumigation assay; type: functional; how it was run: as §1
[5] = tested on: Tribolium castaneum; test: Insecticidal activity against 3 to 8 days old Tribolium castaneum (red flour beetle) assessed as mortality at 1 ug/mL measured after 24 hr by fumigation assay; type: functional; how it was run: as §1
[6] = tested on: Rhyzopertha dominica; test: Insecticidal activity against 3 to 8 days old Rhyzopertha dominica assessed as mortality measured after 24 hr by fumigation assay; type: functional; how it was run: as §1
[7] = tested on: Rhyzopertha dominica; test: Insecticidal activity against 3 to 8 days old Rhyzopertha dominica assessed as mortality at 1 ug/mL measured after 72 hr by fumigation assay; type: functional; how it was run: as §1
[8] = tested on: Rhyzopertha dominica; test: Insecticidal activity against 3 to 8 days old Rhyzopertha dominica assessed as mortality at 1 ug/mL measured after 24 hr by fumigation assay; type: functional; how it was run: as §1
[9] = tested on: Sitophilus oryzae; test: Insecticidal activity against 3 to 8 days old Sitophilus oryzae (rice weevil) assessed as mortality measured after 72 hr by fumigation assay; type: functional; how it was run: as §1
[10] = tested on: Sitophilus oryzae; test: Insecticidal activity against 3 to 8 days old Sitophilus oryzae (rice weevil) assessed as mortality at 1 ug/mL measured after 72 hr by fumigation assay; type: functional; how it was run: as §1
[11] = tested on: Sitophilus oryzae; test: Insecticidal activity against 3 to 8 days old Sitophilus oryzae (rice weevil) assessed as mortality at 1 ug/mL measured after 24 hr by fumigation assay; type: functional; how it was run: as §1
[12] = tested on: Callosobruchus chinensis; test: Insecticidal activity against 3 to 8 days old Callosobruchus chinensis assessed as mortality measured after 72 hr by fumigation assay; type: functional; how it was run: as §1
[13] = tested on: Callosobruchus chinensis; test: Insecticidal activity against 3 to 8 days old Callosobruchus chinensis assessed as mortality at 1 ug/mL measured after 72 hr by fumigation assay; type: functional; how it was run: as §1
[14] = tested on: Callosobruchus chinensis; test: Insecticidal activity against 3 to 8 days old Callosobruchus chinensis assessed as mortality at 1 ug/mL measured after 48 hr by fumigation assay; type: functional; how it was run: as §1
[15] = tested on: Tribolium castaneum; test: Insecticidal activity against 3 to 8 days old Tribolium castaneum (red flour beetle) assessed as mortality at 1 ug/mL measured after 48/ hr by fumigation assay; type: functional; how it was run: as §1
[16] = tested on: Rhyzopertha dominica; test: Insecticidal activity against 3 to 8 days old Rhyzopertha dominica assessed as mortality at 1 ug/mL measured after 48 hr by fumigation assay; type: functional; how it was run: as §1
[17] = tested on: Sitophilus oryzae; test: Insecticidal activity against 3 to 8 days old Sitophilus oryzae (rice weevil) assessed as mortality at 1 ug/mL measured after 48 hr by fumigation assay; type: functional; how it was run: as §1

Compound	mortality at 1 µg/mL [1] [%]	Activity [2]	LC50 [3] [µg/mL]	mortality at 1 µg/mL [4] [%]	mortality at 1 µg/mL [5] [%]	LC50 [6] [µg/mL]	mortality at 1 µg/mL [7] [%]	mortality at 1 µg/mL [8] [%]	LC50 [9] [µg/mL]	mortality at 1 µg/mL [10] [%]	mortality at 1 µg/mL [11] [%]	LC50 [12] [µg/mL]	mortality at 1 µg/mL [13] [%]	mortality at 1 µg/mL [14] [%]	mortality at 1 µg/mL [15] [%]	mortality at 1 µg/mL [16] [%]	mortality at 1 µg/mL [17] [%]
O=c1c(-c2ccc(O)cc2)coc2cc(O)cc(O)c12 [GENISTEIN]	100	Active	0.18 (≈ 0.666 µM)	100	100	0.28 (≈ 1.04 µM)	100	100	0.31 (≈ 1.15 µM)	100	100	0.17 (≈ 0.629 µM)	100				
CC(C)=CCc1c2c(c(O)c3c(=O)cc(-c4ccc(O)cc4)oc13)C=CC(C)(C)O2 [LAXIFOLIN]	88.8		0.34 (≈ 0.841 µM)	100	92.3	0.34 (≈ 0.841 µM)	92	89.3	0.2 (≈ 0.494 µM)	100	100	0.39 (≈ 0.964 µM)	96.4	93.2	94.6	90.8	
CC(C)=CCc1cc(-c2coc3cc(O)c(CC=C(C)C)c(O)c3c2=O)ccc1O [LUPALBIGENIN]	100		0.38 (≈ 0.935 µM)	91	85.4	0.29 (≈ 0.713 µM)	100	93.4	0.26 (≈ 0.64 µM)	100	100	0.23 (≈ 0.566 µM)	100		88.4	94.6	
CC(C)=CCc1c2c(c3occ(-c4ccc(O)cc4)c(=O)c3c1O)C=CC(C)(C)O2 [OSAJIN]	100	Active	0.26 (≈ 0.643 µM)	100	100	0.32 (≈ 0.791 µM)	100	100	0.28 (≈ 0.692 µM)	100	100	0.29 (≈ 0.717 µM)	100				
COc1ccc(-c2c(O)c3c(OC)c(CC=C(C)C)c4c(c3oc2=O)C=CC(C)(C)O4)cc1 [SCANDENIN A]	79		0.82 (≈ 1.83 µM)	63.8	58.2	0.82 (≈ 1.83 µM)	67.8	60.6	0.76 (≈ 1.69 µM)	75.6	69.4	0.43 (≈ 0.959 µM)	83	81.4	60.8	64.2	72
COc1c(CC=C(C)C)c2c(c3oc(=O)c(-c4ccc(O)cc4)c(O)c13)C=CC(C)(C)O2 [SCANDENIN]	49.5		> 1	32.2	24.7	0.74 (≈ 1.7 µM)	78.2	72.3	0.45 (≈ 1.04 µM)	85.4	82	0.9 (≈ 2.07 µM)	58.2	56	29.6	75.8	83.6
COc1c(CC=C(C)C)c2c(c3occ(-c4ccc(O)cc4)c(=O)c13)C=CC(C)(C)O2 [SCANDINONE]	100	Active	0.2 (≈ 0.478 µM)	100	100	0.33 (≈ 0.789 µM)	100	100	0.24 (≈ 0.573 µM)	100	100	0.31 (≈ 0.741 µM)	100				
C[C@@H]1O[C@@H](OC[C@H]2O[C@@H](Oc3cc(O)c4c(=O)c(-c5ccc(O)cc5)coc4c3)[C@H](O)[C@@H](O)[C@@H]2O)[C@H](O)[C@H](O)[C@H]1O [SPHAEROBIOSIDE]	100	Active	0.2 (≈ 0.346 µM)	100	100	0.27 (≈ 0.467 µM)	100	100	0.18 (≈ 0.311 µM)	100	100	0.21 (≈ 0.363 µM)	100				
CC(C)=CCc1c2c(c(O)c3c(=O)c(-c4ccc(O)cc4)coc13)C=CC(C)(C)O2 [WARANGALONE]	27.9		> 1	37.2	30.7	> 1	21.8	15.8	0.84 (≈ 2.08 µM)	63.4	50.1	> 1	31.4	29.1	32.8	18.6	60
